Results published in ChEMBL document CHEMBL4422628, “Discovery of first-in-class thiazole-based dual FFA1/PPARδ agonists as potential anti-diabetic agents” (Eur J Med Chem, 2019).

Test system: not listed separately
Experiment: Cmax in Sprague-Dawley rat at 3 mg/kg, po by LC-MS/MS analysis
Assay type: ADME, organism-based
Parameters: dose 3 mg/kg, route oral
Conditions: in vivo

Structure (SMILES)	Cmax
Cc1nc(-c2ccc(C(F)(F)F)cc2)sc1COc1ccc2c(c1)OC[C@H]2CC(=O)O	9450 ng/mL

Test system: Mus musculus
Experiment: Antidiabetic activity in ob/ob mouse assessed as reduction in blood glucose AUC (0 to 120 mins) at 30 mg/kg, po administered as single dose pretreated for 30 mins followed by glucose-challenge by glucometric analysis relative to control
Assay type: functional
Parameters: scale not given: the % may be the effect or the level left
Conditions: not given
Summary of the method: (§1)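 Male ob/ob mice (six weeks old on arrival, acclimatized one week) were fasted 12 h and randomized (n = 6/group). Each received a single oral dose in 0.5% carboxymethyl cellulose vehicle, then 3 g/kg oral glucose 30 min later. Blood glucose was measured by glucometer at −30, 0, 15, 30, 60 and 120 min. Glucose AUC0-120min was calculated, mean ± SD.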

Structure (SMILES)	Activity
Cc1nc(-c2ccc(C(F)(F)F)cc2)sc1COc1ccc2c(c1)OC[C@H]2CC(=O)O	6.1%

Target: T1, Peroxisome proliferator-activated receptor alpha (Homo sapiens, UniProt Q07869)
T1 sequence (Q07869 whole entry): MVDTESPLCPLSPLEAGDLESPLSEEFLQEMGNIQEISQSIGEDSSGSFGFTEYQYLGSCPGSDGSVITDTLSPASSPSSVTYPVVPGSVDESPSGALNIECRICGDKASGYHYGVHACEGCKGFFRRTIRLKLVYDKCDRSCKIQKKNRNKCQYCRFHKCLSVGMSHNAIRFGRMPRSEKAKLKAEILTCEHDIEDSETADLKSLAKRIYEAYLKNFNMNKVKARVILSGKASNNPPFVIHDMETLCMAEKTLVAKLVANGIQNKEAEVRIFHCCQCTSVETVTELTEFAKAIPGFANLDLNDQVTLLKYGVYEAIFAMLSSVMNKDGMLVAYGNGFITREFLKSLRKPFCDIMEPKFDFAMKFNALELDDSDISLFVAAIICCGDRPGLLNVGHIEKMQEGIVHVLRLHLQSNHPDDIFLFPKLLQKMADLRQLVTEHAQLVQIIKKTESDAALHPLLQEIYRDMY
Experiment: Transactivation of GAL4-fused human PPARalpha LBD expressed in HEK293 cells after 18 hrs by luciferase reporter gene assay
Assay type: cell-based
Conditions: not given
Summary of the method: (§2)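 HepG2 or HEK293 cells were transfected with pBIND-PPARα, -δ or -γ (GAL4 fusion). Compounds at varying concentrations were incubated for 18 h. Cells were then lysed and firefly and renilla luciferase were read by dual-luciferase assay.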

Structure (SMILES)	EC50
Cc1nc(-c2ccc(C(F)(F)F)cc2)sc1COc1ccc2c(c1)OC[C@H]2CC(=O)O	> 10 µM

Target: T2, Peroxisome proliferator-activated receptor gamma (Homo sapiens, UniProt P37231)
T2 sequence (P37231 whole entry): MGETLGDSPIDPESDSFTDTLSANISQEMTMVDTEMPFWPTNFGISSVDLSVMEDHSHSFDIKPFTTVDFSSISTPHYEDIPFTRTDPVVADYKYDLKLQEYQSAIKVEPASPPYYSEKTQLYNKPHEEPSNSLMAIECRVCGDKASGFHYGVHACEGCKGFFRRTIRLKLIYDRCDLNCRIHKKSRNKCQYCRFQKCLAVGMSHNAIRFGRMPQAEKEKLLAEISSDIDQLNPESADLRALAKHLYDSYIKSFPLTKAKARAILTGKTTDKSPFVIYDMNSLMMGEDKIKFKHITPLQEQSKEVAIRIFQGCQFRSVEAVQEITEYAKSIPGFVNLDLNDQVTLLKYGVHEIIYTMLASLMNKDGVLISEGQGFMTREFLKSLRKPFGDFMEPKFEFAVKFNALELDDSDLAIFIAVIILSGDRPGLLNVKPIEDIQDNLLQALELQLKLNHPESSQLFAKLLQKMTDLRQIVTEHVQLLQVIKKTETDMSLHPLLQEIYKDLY
Experiment: Transactivation of GAL4-fused human PPARgamma LBD expressed in HEK293 cells after 18 hrs by luciferase reporter gene assay
Assay type: cell-based
Conditions: not given
Summary of the method: as §2

Structure (SMILES)	EC50
Cc1nc(-c2ccc(C(F)(F)F)cc2)sc1COc1ccc2c(c1)OC[C@H]2CC(=O)O	> 10 µM

Target: T3, Peroxisome proliferator-activated receptor delta (Homo sapiens) (UniProt Q03181)
T3 sequence (whole entry): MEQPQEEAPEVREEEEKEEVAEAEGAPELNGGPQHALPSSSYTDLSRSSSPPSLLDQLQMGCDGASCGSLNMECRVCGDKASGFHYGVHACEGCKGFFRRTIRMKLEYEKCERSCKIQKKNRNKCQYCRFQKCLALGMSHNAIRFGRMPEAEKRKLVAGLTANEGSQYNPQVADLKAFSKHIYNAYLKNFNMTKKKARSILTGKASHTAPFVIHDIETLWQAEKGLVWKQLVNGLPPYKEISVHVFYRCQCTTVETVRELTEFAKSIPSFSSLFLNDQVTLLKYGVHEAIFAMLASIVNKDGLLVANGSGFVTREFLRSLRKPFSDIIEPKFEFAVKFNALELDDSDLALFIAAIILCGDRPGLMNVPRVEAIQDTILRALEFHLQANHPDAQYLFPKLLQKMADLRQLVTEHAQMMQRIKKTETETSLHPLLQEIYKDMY
Experiment: Transactivation of GAL4-fused human PPARdelta LBD expressed in HEK293 cells assessed as activity percentage at 10 uM after 18 hrs by luciferase reporter gene assay relative to control
Assay type: cell-based
Conditions: not given
Summary of the method: as §2

Structure (SMILES)	Activity
O=C(O)COc1ccc(OCc2ncc(-c3ccccc3)s2)cc1F	23%
O=C(O)COc1ccc(OCc2nnc(-c3ccccc3)o2)cc1F	3%
Cc1sc(-c2ccccc2)nc1CNc1ccc(OCC(=O)O)c(F)c1	12%
Cc1cc(OCc2ncc(-c3ccccc3)o2)ccc1OCC(=O)O	12%
Cc1sc(-c2ccccc2)nc1COc1ccc(OCC(=O)O)c(F)c1	31%
O=C(O)COc1ccc(OCc2csc(-c3ccccc3)n2)cc1F	20%
O=C(O)COc1ccc(OCc2nnc(-c3ccccc3)s2)cc1F	4%
O=C(O)COc1ccc(OCc2nc(-c3ccccc3)cs2)cc1F	11%
O=C(O)COc1ccc(OCc2ncc(-c3ccccc3)o2)cc1F	8%
Cc1cc(OCc2csc(-c3ccccc3)n2)ccc1OCC(=O)O	35%
Cc1cc(OCc2nnc(-c3ccccc3)s2)ccc1OCC(=O)O	9%

Test system: Mus musculus
Experiment: Antidiabetic activity in ob/ob mouse assessed as reduction in blood glucose AUC (0 to 120 mins) at 100 mg/kg, po administered as single dose pretreated for 30 mins followed by glucose-challenge by glucometric analysis relative to control
Assay type: functional
Parameters: scale not given: the % may be the effect or the level left
Conditions: not given
Summary of the method: as §1

Structure (SMILES)	Activity
Cc1nc(-c2ccc(C(F)(F)F)cc2)sc1COc1ccc2c(c1)OC[C@H]2CC(=O)O	10.9%

Test system: Mus musculus
Experiment: Antidiabetic activity in ob/ob mouse assessed as reduction in blood glucose AUC (0 to 120 mins) at 40 mg/kg, po administered as single dose pretreated for 30 mins followed by glucose-challenge by glucometric analysis relative to control
Assay type: functional
Parameters: scale not given: the % may be the effect or the level left
Conditions: not given
Summary of the method: as §1

Structure (SMILES)	Activity
Cc1cc(OCCCS(C)(=O)=O)cc(C)c1-c1cccc(COc2ccc3c(c2)OC[C@H]3CC(=O)O)c1	15.7%

Target: T4, Free fatty acid receptor 1 (Homo sapiens, UniProt O14842)
T4 sequence (O14842 whole entry): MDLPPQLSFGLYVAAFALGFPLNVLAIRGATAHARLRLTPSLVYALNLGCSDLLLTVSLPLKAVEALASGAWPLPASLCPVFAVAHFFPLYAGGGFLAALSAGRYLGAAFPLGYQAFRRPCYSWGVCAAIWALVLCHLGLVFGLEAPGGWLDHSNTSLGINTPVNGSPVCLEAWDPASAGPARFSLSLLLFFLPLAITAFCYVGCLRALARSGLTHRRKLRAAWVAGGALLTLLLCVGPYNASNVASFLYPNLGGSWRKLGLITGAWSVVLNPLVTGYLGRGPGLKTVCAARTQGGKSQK
Experiment: Agonist activity at human FFA1 receptor expressed in CHO cells by Fluo 4-AM dye based FLIPR assay
Assay type: cell-based
Conditions: not given
Summary of the method: (§3)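 hFFA1-expressing CHO cells were loaded for 1 h at 37 °C with buffer containing 2.5 μg/mL Fluo 4-AM, 0.1% fatty acid-free BSA and 2.5 mmol/L probenecid. Compounds were added and calcium flux was read on FLIPR. Activity = (A–B)/(C–B)×100%, where A is the compound response, B the vehicle response and C the 10 μM γ-linolenic acid response.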

Structure (SMILES)	EC50
Cc1nc(-c2ccc(F)cc2)sc1COc1ccc(OCC(=O)O)c(F)c1	0.112 µM
O=C(O)COc1ccc(OCc2ncc(-c3ccccc3)s2)cc1F	> 10 µM
Cc1nc(-c2ccc(C(F)(F)F)cc2)sc1COc1ccc(OCC(=O)O)c(F)c1	0.149 µM
Cc1nc(-c2ccc(Cl)cc2)sc1COc1ccc2c(c1)OCC2CC(=O)O (stereo not drawn)	0.105 µM
O=C(O)COc1ccc(OCc2nnc(-c3ccccc3)o2)cc1F	> 10 µM
Cc1nc(-c2ccc(C(F)(F)F)cc2)sc1COc1ccc2c(c1)OC[C@H]2CC(=O)O	0.068 µM
Cc1sc(-c2ccccc2)nc1CNc1ccc(OCC(=O)O)c(F)c1	> 10 µM
Cc1cc(OCc2ncc(-c3ccccc3)o2)ccc1OCC(=O)O	> 10 µM
Cc1sc(-c2ccccc2)nc1COc1ccc(OCC(=O)O)c(F)c1	> 10 µM
O=C(O)COc1ccc(OCc2csc(-c3ccccc3)n2)cc1F	> 10 µM
O=C(O)COc1ccc(OCc2nnc(-c3ccccc3)s2)cc1F	> 10 µM
O=C(O)COc1ccc(OCc2nc(-c3ccccc3)cs2)cc1F	> 10 µM
O=C(O)COc1ccc(OCc2ncc(-c3ccccc3)o2)cc1F	> 10 µM
Cc1cc(OCc2csc(-c3ccccc3)n2)ccc1OCC(=O)O	> 10 µM
Cc1cc(OCc2nnc(-c3ccccc3)s2)ccc1OCC(=O)O	> 10 µM

Target: T5, Peroxisome proliferator-activated receptor delta (Homo sapiens, UniProt Q03181)
T5 sequence (Q03181 whole entry): T3 sequence (whole entry)
Experiment: Transactivation of GAL4-fused human PPARdelta LBD expressed in HEK293 cells after 18 hrs by luciferase reporter gene assay
Assay type: cell-based
Conditions: not given

Structure (SMILES)	EC50
Cc1nc(-c2ccc(F)cc2)sc1COc1ccc(OCC(=O)O)c(F)c1	0.729 µM
O=C(O)COc1ccc(OCc2ncc(-c3ccccc3)s2)cc1F	> 10 µM
Cc1nc(-c2ccc(C(F)(F)F)cc2)sc1COc1ccc(OCC(=O)O)c(F)c1	0.436 µM
Cc1nc(-c2ccc(Cl)cc2)sc1COc1ccc2c(c1)OCC2CC(=O)O (stereo not drawn)	0.264 µM
O=C(O)COc1ccc(OCc2nnc(-c3ccccc3)o2)cc1F	> 10 µM
Cc1nc(-c2ccc(C(F)(F)F)cc2)sc1COc1ccc2c(c1)OC[C@H]2CC(=O)O	0.102 µM
Cc1sc(-c2ccccc2)nc1CNc1ccc(OCC(=O)O)c(F)c1	> 10 µM
Cc1cc(OCc2ncc(-c3ccccc3)o2)ccc1OCC(=O)O	> 10 µM
Cc1sc(-c2ccccc2)nc1COc1ccc(OCC(=O)O)c(F)c1	> 10 µM
O=C(O)COc1ccc(OCc2csc(-c3ccccc3)n2)cc1F	> 10 µM
O=C(O)COc1ccc(OCc2nnc(-c3ccccc3)s2)cc1F	> 10 µM
O=C(O)COc1ccc(OCc2nc(-c3ccccc3)cs2)cc1F	> 10 µM
O=C(O)COc1ccc(OCc2ncc(-c3ccccc3)o2)cc1F	> 10 µM
Cc1cc(OCc2csc(-c3ccccc3)n2)ccc1OCC(=O)O	> 10 µM
Cc1cc(OCc2nnc(-c3ccccc3)s2)ccc1OCC(=O)O	> 10 µM

Test system: not listed separately
Experiment: AUC (0 to 24 hrs) in Sprague-Dawley rat at 3 mg/kg, po by LC-MS/MS analysis
Assay type: ADME, organism-based
Parameters: dose 3 mg/kg, time < 24 hr, route oral
Conditions: in vivo

Structure (SMILES)	AUC(0-t) at 24 h
Cc1nc(-c2ccc(C(F)(F)F)cc2)sc1COc1ccc2c(c1)OC[C@H]2CC(=O)O	95600 ng·h/mL

Test system: not listed separately
Experiment: Half life in Sprague-Dawley rat at 3 mg/kg, po by LC-MS/MS analysis
Assay type: ADME, organism-based
Conditions: in vivo

Structure (SMILES)	half-life
Cc1nc(-c2ccc(C(F)(F)F)cc2)sc1COc1ccc2c(c1)OC[C@H]2CC(=O)O	4.31 h

Target: T4, Free fatty acid receptor 1
Experiment: Agonist activity at human FFA1 receptor expressed in CHO cells assessed as activity percentage at 10 uM by Fluo 4-AM dye based FLIPR assay relative to control
Assay type: cell-based
Conditions: not given
Summary of the method: as §3

Structure (SMILES)	Activity
O=C(O)COc1ccc(OCc2ncc(-c3ccccc3)s2)cc1F	31%
O=C(O)COc1ccc(OCc2nnc(-c3ccccc3)o2)cc1F	6%
Cc1sc(-c2ccccc2)nc1CNc1ccc(OCC(=O)O)c(F)c1	42%
Cc1cc(OCc2ncc(-c3ccccc3)o2)ccc1OCC(=O)O	2%
Cc1sc(-c2ccccc2)nc1COc1ccc(OCC(=O)O)c(F)c1	37%
O=C(O)COc1ccc(OCc2csc(-c3ccccc3)n2)cc1F	23%
O=C(O)COc1ccc(OCc2nnc(-c3ccccc3)s2)cc1F	19%
O=C(O)COc1ccc(OCc2nc(-c3ccccc3)cs2)cc1F	15%
O=C(O)COc1ccc(OCc2ncc(-c3ccccc3)o2)cc1F	2%
Cc1cc(OCc2csc(-c3ccccc3)n2)ccc1OCC(=O)O	5%
Cc1cc(OCc2nnc(-c3ccccc3)s2)ccc1OCC(=O)O	1%

Test system: Mus musculus
Experiment: Antidiabetic activity in po dosed ob/ob mouse assessed as reduction in blood glucose AUC (0 to 120 mins) administered as single dose pretreated for 30 mins followed by glucose-challenge by glucometric analysis
Assay type: functional, organism-based
Conditions: not given
Summary of the method: as §1

Structure (SMILES)	Activity
Cc1nc(-c2ccc(C(F)(F)F)cc2)sc1COc1ccc2c(c1)OC[C@H]2CC(=O)O	Dose-dependent effect

Test system: not listed separately
Experiment: Clearance in Sprague-Dawley rat at 3 mg/kg, po by LC-MS/MS analysis
Assay type: ADME, organism-based
Conditions: in vivo

Structure (SMILES)	CL/F
Cc1nc(-c2ccc(C(F)(F)F)cc2)sc1COc1ccc2c(c1)OC[C@H]2CC(=O)O	0.279 mL/min/kg

Test system: Mus musculus
Experiment: Antidiabetic activity in ob/ob mouse assessed as change in blood glucose AUC (0 to 120 mins) at 10 mg/kg, po administered as single dose pretreated for 30 mins followed by glucose-challenge by glucometric analysis relative to control
Assay type: functional
Conditions: not given
Summary of the method: as §1

Structure (SMILES)	Activity
Cc1nc(-c2ccc(C(F)(F)F)cc2)sc1COc1ccc2c(c1)OC[C@H]2CC(=O)O	1.1%
